Test results reported in ChEMBL document CHEMBL4428127, “Discovery of 5-Phenyl-N-(pyridin-2-ylmethyl)-2-(pyrimidin-5-yl)quinazolin-4-amine as a Potent I Kur Inhibitor” (ACS Med Chem Lett, 2016).

Assays:
[1] = biological target: Voltage-gated inwardly rectifying potassium channel KCNH2 (Homo sapiens, UniProt Q12809); assay: Inhibition of human ERG expressed in HEK293 cells by thallium flux assay; type: cell-based
[2] = biological target: T1, Potassium voltage-gated channel subfamily A member 5 (Homo sapiens, UniProt P22460); assay: Inhibition of human Kv1.5 transfected in mouse LTK cells; type: cell-based
T1 sequence (P22460 whole entry): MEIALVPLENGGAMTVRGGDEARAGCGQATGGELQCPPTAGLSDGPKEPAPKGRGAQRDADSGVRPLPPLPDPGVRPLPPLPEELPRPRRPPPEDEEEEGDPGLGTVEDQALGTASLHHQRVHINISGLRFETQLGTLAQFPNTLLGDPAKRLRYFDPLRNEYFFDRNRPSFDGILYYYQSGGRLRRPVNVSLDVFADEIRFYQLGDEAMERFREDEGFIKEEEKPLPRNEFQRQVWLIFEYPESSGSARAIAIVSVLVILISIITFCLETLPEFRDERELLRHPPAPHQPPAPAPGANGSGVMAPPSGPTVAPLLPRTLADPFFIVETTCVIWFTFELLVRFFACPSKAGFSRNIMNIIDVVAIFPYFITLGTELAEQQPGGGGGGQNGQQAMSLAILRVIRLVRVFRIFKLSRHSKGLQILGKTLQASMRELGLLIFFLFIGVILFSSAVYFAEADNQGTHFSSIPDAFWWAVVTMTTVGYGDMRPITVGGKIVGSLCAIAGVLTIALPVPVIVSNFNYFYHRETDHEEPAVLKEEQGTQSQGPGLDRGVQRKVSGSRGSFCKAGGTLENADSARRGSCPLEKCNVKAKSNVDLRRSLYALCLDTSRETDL

[3] = biological target: T1, Potassium voltage-gated channel subfamily A member 5; assay: Inhibition of human Kv1.5 transfected in mouse LTK cells at 0.3 uM; type: cell-based
hERG (KCNH2) [4] = biological target: T2, hERG (KCNH2) (Homo sapiens, UniProt Q12809); assay: Inhibition of human ERG expressed in HEK293 cells at 0.3 uM by thallium flux assay; type: cell-based; details: HEK293 cells that express hERG
T2 sequence (Q12809 whole entry): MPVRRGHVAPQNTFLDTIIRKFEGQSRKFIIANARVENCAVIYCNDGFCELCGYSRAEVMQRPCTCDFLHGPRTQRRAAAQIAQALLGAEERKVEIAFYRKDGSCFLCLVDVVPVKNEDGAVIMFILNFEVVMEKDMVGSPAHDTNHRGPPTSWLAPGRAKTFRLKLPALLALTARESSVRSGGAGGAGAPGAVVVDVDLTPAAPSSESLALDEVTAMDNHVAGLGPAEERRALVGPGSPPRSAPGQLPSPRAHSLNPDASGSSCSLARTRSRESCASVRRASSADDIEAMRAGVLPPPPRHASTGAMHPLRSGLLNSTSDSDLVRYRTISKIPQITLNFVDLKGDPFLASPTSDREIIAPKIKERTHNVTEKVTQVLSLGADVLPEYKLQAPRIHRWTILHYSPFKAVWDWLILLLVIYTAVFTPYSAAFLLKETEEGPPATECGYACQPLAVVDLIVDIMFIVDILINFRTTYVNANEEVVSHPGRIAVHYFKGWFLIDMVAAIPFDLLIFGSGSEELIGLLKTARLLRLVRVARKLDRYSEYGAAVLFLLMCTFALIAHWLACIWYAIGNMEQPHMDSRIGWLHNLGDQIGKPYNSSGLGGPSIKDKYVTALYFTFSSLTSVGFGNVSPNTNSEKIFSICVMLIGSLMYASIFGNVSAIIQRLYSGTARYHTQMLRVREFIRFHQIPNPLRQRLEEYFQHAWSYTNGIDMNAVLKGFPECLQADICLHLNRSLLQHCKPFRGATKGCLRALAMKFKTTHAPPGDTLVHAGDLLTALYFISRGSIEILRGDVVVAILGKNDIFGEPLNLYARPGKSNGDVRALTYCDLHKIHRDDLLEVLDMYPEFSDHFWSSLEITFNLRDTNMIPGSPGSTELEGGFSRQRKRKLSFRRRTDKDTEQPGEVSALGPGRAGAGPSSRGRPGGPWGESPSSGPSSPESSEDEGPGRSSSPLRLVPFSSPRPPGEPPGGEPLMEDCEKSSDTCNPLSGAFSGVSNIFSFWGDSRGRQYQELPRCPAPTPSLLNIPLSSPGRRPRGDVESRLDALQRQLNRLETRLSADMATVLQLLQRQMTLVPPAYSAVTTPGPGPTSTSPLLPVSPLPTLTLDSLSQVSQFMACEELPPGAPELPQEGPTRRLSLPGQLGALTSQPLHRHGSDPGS

hERG (KCNH2) [5] = biological target: T2, hERG (KCNH2); assay: Inhibition of human ERG expressed in HEK293 cells at 1 uM by thallium flux assay; type: cell-based; details: HEK293 cells that express hERG
[6] = Clearance in Sprague-Dawley rat hemodynamic/VERP model at 2 mg/kg, iv; type: ADME, organism-based; details: in vivo
[7] = Half life in Sprague-Dawley rat hemodynamic/VERP model at 5 mg/kg, po; type: ADME, organism-based; details: in vivo
[8] = Metabolic stability in rat liver microsomes assessed as parent compound remaining at 10 mins; type: ADME, Microsome; details: read-out: Stability
How it was run: (§1)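 Compound incubated with rat or mouse liver microsomes; percent parent remaining measured at 10 min.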

[9] = Plasma concentration in rat VERP model at 3 mg/kg, iv as 5 mins infusion measured 10 mins post dose; type: ADME, organism-based
How it was run: (§2)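 Rat VERP model, i.v. infusion over 5 min at 3 or 10 mg/kg. Plasma and brain concentrations measured 10 min after the end of infusion.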

[10] = Toxicity in rabbit assessed as change in systolic blood pressure at 3 mg/kg, iv as 30 mins infusion measured at 20 mins; type: organism-based, Oryctolagus cuniculus; details: in vivo
How it was run: (§3)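 Anesthetized rabbits given 3 mg/kg i.v. in DMF vehicle, infused over 30 min, n = 3–4. Atrial ERP, VERP, QTc (Delta QTc cf), systolic and mean blood pressure, and heart rate recorded as change at 20 min. Plasma concentration sampled at the end of infusion.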

[11] = Plasma concentration in rabbit at 3 mg/kg, iv as 30 mins infusion; type: ADME, organism-based, Oryctolagus cuniculus; how it was run: as §3
[12] = Drug uptake in brain of rat VERP model at 10 mg/kg, iv as 5 mins infusion measured 10 mins post dose; type: ADME, organism-based; details: read-out: Drug uptake; how it was run: as §2
[13] = Toxicity in rabbit assessed as change in heart rate at 3 mg/kg, iv as 30 mins infusion measured at 20 mins; type: organism-based, Oryctolagus cuniculus; details: in vivo; how it was run: as §3
[14] = Volume of distribution at steady state in Sprague-Dawley rat hemodynamic/VERP model at 2 mg/kg, iv; type: ADME, organism-based; details: in vivo, read-out: Vdss
Cytochrome P450 2C9 [15] = biological target: T3, Cytochrome P450 2C9 (Homo sapiens, UniProt P11712); assay: Inhibition of CYP2C9 (unknown origin) at 4 uM; type: ADME
T3 sequence (P11712 whole entry): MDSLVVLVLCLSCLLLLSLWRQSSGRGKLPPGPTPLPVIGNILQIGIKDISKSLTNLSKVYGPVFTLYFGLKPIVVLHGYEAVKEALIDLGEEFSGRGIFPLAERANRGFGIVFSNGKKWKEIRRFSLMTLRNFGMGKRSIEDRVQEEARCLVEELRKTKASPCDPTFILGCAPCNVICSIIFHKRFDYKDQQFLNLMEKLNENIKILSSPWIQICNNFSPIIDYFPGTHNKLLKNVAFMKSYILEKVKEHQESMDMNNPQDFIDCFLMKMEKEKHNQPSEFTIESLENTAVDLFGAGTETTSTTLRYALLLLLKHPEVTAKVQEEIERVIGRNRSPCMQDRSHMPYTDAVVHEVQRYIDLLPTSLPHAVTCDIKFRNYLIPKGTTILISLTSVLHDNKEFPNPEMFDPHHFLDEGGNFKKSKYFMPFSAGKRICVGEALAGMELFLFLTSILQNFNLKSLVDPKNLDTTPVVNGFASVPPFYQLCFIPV

Cytochrome P450 2C19 [16] = biological target: T4, Cytochrome P450 2C19 (Homo sapiens, UniProt P33261); assay: Inhibition of CYP2C19 (unknown origin) at 3 uM; type: ADME
T4 sequence (P33261 whole entry, the tested form may be a part): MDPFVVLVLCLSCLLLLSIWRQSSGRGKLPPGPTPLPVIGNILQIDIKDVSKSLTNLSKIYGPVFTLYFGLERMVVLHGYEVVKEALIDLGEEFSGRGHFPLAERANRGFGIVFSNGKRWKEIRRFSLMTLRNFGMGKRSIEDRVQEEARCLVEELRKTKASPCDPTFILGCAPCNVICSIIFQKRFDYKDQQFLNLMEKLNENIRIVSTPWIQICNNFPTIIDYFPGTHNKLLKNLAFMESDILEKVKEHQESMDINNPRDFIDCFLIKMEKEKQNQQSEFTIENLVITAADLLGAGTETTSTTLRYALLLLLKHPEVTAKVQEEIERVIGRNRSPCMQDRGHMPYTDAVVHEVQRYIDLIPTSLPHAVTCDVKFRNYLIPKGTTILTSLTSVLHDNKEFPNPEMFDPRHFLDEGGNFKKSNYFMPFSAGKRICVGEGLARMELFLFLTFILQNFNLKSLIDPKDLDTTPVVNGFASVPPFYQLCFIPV

[17] = Drug uptake in brain of rat VERP model at 3 mg/kg, iv as 5 mins infusion measured 10 mins post dose; type: ADME, organism-based; details: read-out: Drug uptake; how it was run: as §2
Rattus norvegicus = assay: Pro-arrhythmic activity in rat assessed as increase in ventricular effective refractory period at 10 mg/kg, iv as 10 mins infusion; type: ADME, organism-based; details: in vivo
How it was run: (§4)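 Rats fitted with a multielectrode catheter in the left ventricle to record ventricular effective refractory period. Dose 10 mg/kg i.v. infused over 10 min, n = 2. Percent VERP increase reported together with the plasma concentration reached.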

[18] = Metabolic stability in mouse liver microsomes assessed as parent compound remaining at 10 mins; type: ADME, Microsome; details: read-out: Stability; how it was run: as §1
[19] = Plasma concentration in rat VERP model at 10 mg/kg, iv as 5 mins infusion measured 10 mins post dose; type: ADME, organism-based; how it was run: as §2
[20] = Toxicity in Sprague-Dawley rat VEPR model assessed as seizures at plasma concentration of 7.7 uM administered at 10 mg/kg, iv; type: organism-based; details: in vivo
hERG (KCNH2) [21] = biological target: T2, hERG (KCNH2); assay: Inhibition of human ERG expressed in HEK293 cells at 10 uM by thallium flux assay; type: cell-based; details: HEK293 cells that express hERG
[22] = Toxicity in rabbit assessed as change in mean blood pressure at 3 mg/kg, iv as 30 mins infusion measured at 20 mins; type: organism-based, Oryctolagus cuniculus; details: in vivo; how it was run: as §3
Oryctolagus cuniculus = assay: Increase in atrial effective refractory period in rabbit at 3 mg/kg, iv as 30 mins infusion measured at 20 mins; type: functional; how it was run: as §3
[23] = Oral bioavailability in Sprague-Dawley rat hemodynamic/VERP model at 5 mg/kg; type: ADME, organism-based; details: in vivo
[24] = Toxicity in rabbit assessed as change in corrected QT time interval at 3 mg/kg as 30 mins infusion; type: organism-based, Oryctolagus cuniculus; details: in vivo, iv, 0.5 h; how it was run: as §3
[25] = Half life in Sprague-Dawley rat hemodynamic/VERP model at 2 mg/kg, iv; type: ADME, organism-based; details: in vivo
[26] = Stability in rat liver microsomes; type: ADME, Microsome
[27] = Pro-arrhythmic activity in rat assessed as plasma concentration required to increase 98 +/- 3% ventricular effective refractory period at 10 mg/kg, iv as 10 mins infusion; type: ADME, organism-based; how it was run: as §4
Cytochrome P450 2C19 [28] = biological target: T4, Cytochrome P450 2C19; assay: Inhibition of CYP2C19 (unknown origin) at 1 uM; type: ADME
Cytochrome P450 2C9 [29] = biological target: T3, Cytochrome P450 2C9; assay: Inhibition of CYP2C9 (unknown origin) at 1 uM; type: ADME

Sequence of Voltage-gated inwardly rectifying potassium channel KCNH2 (Q12809 whole entry): as the sequence (Q12809 whole entry) above

## c1ccc(-c2cccc3nc(-c4cncs4)nc(NCc4ccccn4)c23)cc1
[1]
  IC50: 6200 nM
[2]
  IC50: 50 nM

## Fc1cccc(-c2cccc3nc(-c4cncnc4)nc(NCc4ccccn4)c23)c1
[3]
  inhibition: 37%

## c1ccc(-c2cccc3nc(-c4ccncc4)nc(NCc4ccccn4)c23)cc1
[1]
  IC50: 6700 nM
[2]
  IC50: 40 nM

## COc1cncc(-c2nc(NCc3ccccn3)c3c(-c4ccccc4)cccc3n2)c1
[2]
  IC50: 120 nM

## Clc1nc(NCc2ccccn2)c2cccc(-c3ccccc3)c2n1
[3]
  inhibition: 9%

## COc1ncc(-c2nc(NCc3ccccn3)c3c(-c4ccccc4)cccc3n2)cn1
[2]
  IC50: 100 nM

## Cc1noc(C)c1-c1nc(NCc2ccccn2)c2c(-c3ccccc3)cccc2n1
[1]
  IC50: 3100 nM
[2]
  IC50: 90 nM

## O=c1ccc(-c2nc(NCc3ccccn3)c3c(-c4ccccc4)cccc3n2)c[nH]1
[2]
  IC50: 110 nM
hERG (KCNH2) [4]
  inhibition at 0.3 µM: 91%

## Clc1nc(NCc2ccccn2)c2cc(-c3ccccc3)ccc2n1
[3]
  inhibition: 14%

## c1ccc(-c2cccc3nc(-c4cn[nH]c4)nc(NCc4ccccn4)c23)cc1
[2]
  IC50: 160 nM
hERG (KCNH2) [5]
  inhibition at 1 µM: 88%

## Cc1nc(NCc2ccccn2)c2c(-c3ccccc3)cccc2n1
[1]
  IC50: 4600 nM
[3]
  inhibition: 72%

## Fc1ccc(-c2cccc3nc(-c4cncnc4)nc(NCc4ccccn4)c23)cc1
[2]
  IC50: 250 nM

## NC(=O)c1ccc(-c2cccc3nc(-c4cncnc4)nc(NCc4ccccn4)c23)cc1
[3]
  inhibition: 8%

## FC(F)(F)c1nc(NCc2ccccn2)c2c(-c3ccccc3)cccc2n1
[1]
  IC50: 10000 nM
[2]
  IC50: 80 nM

## N#Cc1nc(NCc2ccccn2)c2c(-c3ccccc3)cccc2n1
[1]
  IC50: > 80000 nM
[2]
  IC50: 50 nM

## Clc1nc(NCc2ccccn2)c2ccc(-c3ccccc3)cc2n1
[3]
  inhibition: 9%

## c1ccc(-c2cccc3nc(-c4cncnc4)nc(NCc4ccccn4)c23)cc1
[6]
  clearance: 4.6 mL/min/kg
[7]
  half-life: 3.5 h
[8]
  remaining at 10 min: 58%
[9]
  concentration at 10 min: 3.1 µM
[10]
  Activity: -3.4%
[11]
  concentration at 0.5 h: 2.7 µM
[2]
  IC50: 90 nM
[12]
  concentration at 10 min: 25 µM
[13]
  Activity: -3.1%
[14]
  Vd: 5.2 L/kg
Cytochrome P450 2C9 [15]
  inhibition (INH): Active
Cytochrome P450 2C19 [16]
  inhibition (INH): Active
[17]
  concentration at 10 min: 8.8 µM
Rattus norvegicus
  Activity: Non-Toxic
[18]
  remaining at 10 min: 75%
[19]
  concentration at 10 min: 7.7 µM
[20]
  Activity: Non-Toxic
hERG (KCNH2) [21]
  inhibition at 10 µM: 43%
[22]
  Activity: -3.8%
Oryctolagus cuniculus
  Activity: 21.4%
[23]
  bioavailability: 6.3%
[24]
  Time: 13 ms
[25]
  half-life: 15 h

## FC(F)(F)c1ccc(-c2cccc3nc(-c4cncnc4)nc(NCc4ccccn4)c23)cc1
[2]
  IC50: 150 nM

## NC(=O)c1nc(NCc2ccccn2)c2c(-c3ccccc3)cccc2n1
[3]
  inhibition: 9%

## Clc1nc(NCc2ccccn2)c2c(-c3ccccc3)cccc2n1
[6]
  clearance: 8.2 mL/min/kg
[7]
  half-life: 1.9 h
[10]
  Activity: 0.1%
[1]
  IC50: > 80000 nM
[11]
  concentration at 0.5 h: 9.1 µM
[2]
  IC50: 70 nM
[13]
  Activity: -3.2%
[14]
  Vd: 2.3 L/kg
[26]
  Stability: Unstable
[27]
  concentration at 10 min: 26 µM
Rattus norvegicus
  Activity: 98%
[22]
  Activity: -1%
Oryctolagus cuniculus
  Activity: 9%
[23]
  bioavailability: 10%
[3]
  inhibition: 86%
[25]
  half-life: 7.3 h

## c1ccc(-c2cccc3nc(C4CC4)nc(NCc4ccccn4)c23)cc1
[2]
  IC50: 170 nM

## COCCNc1ncc(-c2nc(NCc3ccccn3)c3c(-c4ccccc4)cccc3n2)cn1
[3]
  inhibition: 20%

## Cc1n[nH]c(C)c1-c1nc(NCc2ccccn2)c2c(-c3ccccc3)cccc2n1
[3]
  inhibition: 20%

## N#Cc1ccc(-c2nc(NCc3ccccn3)c3c(-c4ccccc4)cccc3n2)cn1
[2]
  IC50: 130 nM
hERG (KCNH2) [5]
  inhibition at 1 µM: 51%

## Cn1cncc1-c1nc(NCc2ccccn2)c2c(-c3ccccc3)cccc2n1
[1]
  IC50: 2700 nM
[3]
  inhibition: 41%

## c1ccc(-c2cccc3nc(-c4cccnc4)nc(NCc4ccccn4)c23)cc1
[8]
  remaining at 10 min: 7%
[2]
  IC50: 60 nM
Cytochrome P450 2C19 [28]
  inhibition (INH): Active
Cytochrome P450 2C9 [29]
  inhibition (INH): Active
[18]
  remaining at 10 min: 22%

## CN(C)c1nc(NCc2ccccn2)c2c(-c3ccccc3)cccc2n1
[1]
  IC50: 2500 nM
[3]
  inhibition: 59%
